Experiments:
[1] = biological target: Leucine-rich repeat serine/threonine-protein kinase 2 (Homo sapiens, UniProt Q5S007, G2019S); experiment: Inhibition of recombinant human GST-tagged LRRK2 G2019S mutant catalytic domain (970 to 2527 residues) expressed in baculovirus expression system by radiometric assay
[2] = Stability in human liver microsomes assessed as compound turnover rate measured after 40 mins; format: ADME, Microsome; conditions: read-out: Drug metabolism
Method in brief: (§1)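 In vitro incubation of compound with liver microsomes: human (HLM) for 40 min, mouse (MLM) for 30 min. Reported as % turnover of parent compound.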

[3] = Stability in mouse liver microsomes assessed as compound turnover rate measured after 30 mins; format: ADME, Microsome; conditions: read-out: Drug metabolism; method in brief: as §1
[4] = Ratio of drug level in mouse brain to plasma; conditions: read-out: BPR
Method in brief: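 Mice; ratio based on total (not unbound) compound concentrations in brain versus plasma.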

[5] = Lipophilicity, log D of the compound at pH 7.4; format: physicochemical; conditions: buffer

Leucine-rich repeat serine/threonine-protein kinase 2, sequence (Q5S007 whole entry G2019S, the tested form may be a part): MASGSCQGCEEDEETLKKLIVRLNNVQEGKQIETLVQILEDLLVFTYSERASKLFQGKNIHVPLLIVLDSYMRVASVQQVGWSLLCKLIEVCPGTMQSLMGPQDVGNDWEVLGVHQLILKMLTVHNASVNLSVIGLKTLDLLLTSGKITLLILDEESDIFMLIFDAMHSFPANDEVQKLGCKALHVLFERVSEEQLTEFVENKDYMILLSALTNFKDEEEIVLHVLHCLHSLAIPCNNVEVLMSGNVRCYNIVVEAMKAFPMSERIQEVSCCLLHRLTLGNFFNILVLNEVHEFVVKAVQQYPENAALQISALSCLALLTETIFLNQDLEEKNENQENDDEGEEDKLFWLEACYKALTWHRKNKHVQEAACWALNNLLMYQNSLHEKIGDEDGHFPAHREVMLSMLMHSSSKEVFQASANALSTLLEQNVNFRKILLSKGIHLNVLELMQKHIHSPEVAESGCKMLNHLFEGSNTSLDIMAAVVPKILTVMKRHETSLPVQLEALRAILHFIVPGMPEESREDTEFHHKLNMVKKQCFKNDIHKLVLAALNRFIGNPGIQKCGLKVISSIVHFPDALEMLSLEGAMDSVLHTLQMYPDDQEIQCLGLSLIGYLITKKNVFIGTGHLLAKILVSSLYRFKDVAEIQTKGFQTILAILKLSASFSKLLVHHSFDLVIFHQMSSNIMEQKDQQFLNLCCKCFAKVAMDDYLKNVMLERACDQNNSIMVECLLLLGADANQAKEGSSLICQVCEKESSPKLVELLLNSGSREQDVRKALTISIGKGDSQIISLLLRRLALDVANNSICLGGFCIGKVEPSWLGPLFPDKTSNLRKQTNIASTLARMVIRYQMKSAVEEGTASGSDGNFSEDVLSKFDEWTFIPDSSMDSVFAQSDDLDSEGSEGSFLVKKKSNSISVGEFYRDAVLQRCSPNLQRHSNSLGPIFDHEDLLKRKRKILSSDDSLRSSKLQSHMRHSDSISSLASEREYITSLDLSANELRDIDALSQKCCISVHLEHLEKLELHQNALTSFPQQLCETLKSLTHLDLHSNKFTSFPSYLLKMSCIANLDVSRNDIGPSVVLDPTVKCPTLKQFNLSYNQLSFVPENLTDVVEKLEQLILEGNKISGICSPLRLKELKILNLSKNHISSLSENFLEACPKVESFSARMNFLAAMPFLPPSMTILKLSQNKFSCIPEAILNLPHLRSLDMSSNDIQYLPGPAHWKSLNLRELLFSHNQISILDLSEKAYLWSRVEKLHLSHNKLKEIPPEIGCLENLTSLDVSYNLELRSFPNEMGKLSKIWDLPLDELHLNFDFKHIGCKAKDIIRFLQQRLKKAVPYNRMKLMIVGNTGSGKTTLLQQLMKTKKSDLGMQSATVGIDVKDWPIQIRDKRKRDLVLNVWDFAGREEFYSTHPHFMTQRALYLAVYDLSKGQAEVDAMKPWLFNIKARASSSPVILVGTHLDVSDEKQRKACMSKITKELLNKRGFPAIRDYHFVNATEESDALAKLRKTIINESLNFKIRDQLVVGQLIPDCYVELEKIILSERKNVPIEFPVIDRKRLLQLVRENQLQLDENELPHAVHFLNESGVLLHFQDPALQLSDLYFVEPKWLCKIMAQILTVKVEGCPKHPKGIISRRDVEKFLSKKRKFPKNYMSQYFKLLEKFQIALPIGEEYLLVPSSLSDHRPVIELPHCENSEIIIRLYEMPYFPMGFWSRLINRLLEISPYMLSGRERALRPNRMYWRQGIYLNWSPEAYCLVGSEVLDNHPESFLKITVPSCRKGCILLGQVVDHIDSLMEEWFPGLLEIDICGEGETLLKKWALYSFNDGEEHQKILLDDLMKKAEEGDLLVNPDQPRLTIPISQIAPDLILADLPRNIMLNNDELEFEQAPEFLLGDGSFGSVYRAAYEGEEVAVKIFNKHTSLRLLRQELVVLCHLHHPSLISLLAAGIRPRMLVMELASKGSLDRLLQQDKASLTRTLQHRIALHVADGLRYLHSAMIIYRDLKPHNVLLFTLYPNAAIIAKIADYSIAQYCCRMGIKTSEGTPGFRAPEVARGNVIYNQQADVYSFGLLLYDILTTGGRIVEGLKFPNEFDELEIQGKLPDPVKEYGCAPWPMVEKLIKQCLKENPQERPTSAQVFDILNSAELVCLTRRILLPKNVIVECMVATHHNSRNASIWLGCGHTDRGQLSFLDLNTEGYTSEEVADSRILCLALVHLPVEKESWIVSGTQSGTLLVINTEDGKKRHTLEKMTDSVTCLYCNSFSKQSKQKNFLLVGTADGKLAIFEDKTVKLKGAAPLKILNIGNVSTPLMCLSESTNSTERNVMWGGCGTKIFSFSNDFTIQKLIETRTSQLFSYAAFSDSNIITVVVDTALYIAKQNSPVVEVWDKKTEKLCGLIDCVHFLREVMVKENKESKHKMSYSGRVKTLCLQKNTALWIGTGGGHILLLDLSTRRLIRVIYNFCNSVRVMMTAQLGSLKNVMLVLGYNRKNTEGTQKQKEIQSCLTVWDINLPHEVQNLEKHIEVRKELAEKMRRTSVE

| SMILES | IC50 [1] [nM] | metabolised at 40 min [2] [%] | metabolised at 0.5 h [3] [%] | Kp [4] | logD [5] |
| --- | --- | --- | --- | --- | --- |
| Cc1noc2ccnc(NC3CCCCC3)c12 | > 10000 | – | – | – | – |
| CC(C)Cn1cc(-c2n[nH]c3ccnc(OC4CCOCC4)c23)cn1 | 15 | – | – | – | – |
| c1cc(-c2n[nH]c3ccnc(NC4CCOCC4)c23)cc(N2CCOCC2)n1 | – | 17 | 11 | – | – |
| Cc1nn(C)c2ccnc(NC3CCCCC3)c12 | > 10000 | – | – | – | – |
| Cc1n[nH]c2ccnc(NC3CCC3)c12 | 530 | – | – | – | – |
| Cc1n[nH]c2ccnc(OC3CCCC3)c12 | 86 | 31 | 42 | – | – |
| Cc1n[nH]c2ccnc(NC3CCOCC3)c12 | 190 | 0 | 4 | 1.6 | 1.2 |
| Cc1n[nH]c2ccnc(NC3CC3)c12 | 4700 | – | – | – | – |
| Cc1n[nH]c2ccnc(OC3CCN(C)CC3)c12 | 1900 | – | – | – | – |
| Cc1n[nH]c2ccnc(OC(C)C)c12 | 68 | 2 | 24 | – | – |
| Cc1n[nH]c2ccnc(Nc3cnn(C)c3)c12 | 830 | – | – | – | – |
| Cc1n[nH]c2ccnc(Nc3cccnc3)c12 | > 10000 | – | – | – | – |
| Cc1n[nH]c2ccnc(NC3CCCC3)c12 | 410 | 2 | 10 | – | – |
| Cc1n[nH]c2ccnc(NCC3CC3)c12 | 2400 | – | – | – | – |
| Cc1n[nH]c2ccnc(OC3CCC3)c12 | 170 | 22 | 41 | – | – |
| Cc1c[nH]c2ccnc(NC3CCCCC3)c12 | > 10000 | – | – | – | – |

| SMILES | IC50 [1] [nM] | metabolised at 40 min [2] [%] | metabolised at 0.5 h [3] [%] | Kp [4] | logD [5] |
| --- | --- | --- | --- | --- | --- |
| Cc1n[nH]c2ccnc(Nc3ccc(Cl)cc3)c12 | 390 | – | – | – | – |
| Cc1n[nH]c2ccnc(NCc3ccc(Cl)cc3)c12 | 4900 | – | – | – | – |
| Cc1n[nH]c2ccnc(N3CCOCC3)c12 | 3000 | – | – | – | – |
| Cc1n[nH]c2ccnc(N(C)C3CCCCC3)c12 | 1600 | – | – | – | – |
| CC(C)Cn1cc(-c2n[nH]c3ccnc(NC4CCOCC4)c23)cn1 | 410 | – | – | – | – |
| Cn1cc(-c2n[nH]c3ccnc(NC4CCCCC4)c23)cn1 | 130 | 21 | 19 | – | 2.7 |
| Cc1n[nH]c2ccnc(NC(C)C)c12 | 880 | – | – | – | – |
| CCOc1nccc2[nH]nc(C)c12 | 440 | – | – | – | – |
| c1cc2[nH]nc(-c3cnn(C4CCCC4)c3)c2c(OC2CCOCC2)n1 | 4 | – | – | – | – |
| Cc1n[nH]c2cncc(NC3CCCCC3)c12 | 770 | – | – | – | – |
| Cc1n[nH]c2ccnc(O[C@@H]3CCOC3)c12 | 250 | 0 | 13 | – | – |
| CC(C)n1cc(-c2n[nH]c3ccnc(NC4CCCCC4)c23)cn1 | 110 | 23 | 43 | – | 3.2 |
| CC[C@H](C)Nc1nccc2[nH]nc(C)c12 | 300 | 6 | 9 | – | – |
| c1cc2[nH]nc(-c3cnn(C4CCCC4)c3)c2c(NC2CCOCC2)n1 | 170 | – | – | – | – |
| Cc1ccc(Nc2nccc3[nH]nc(C)c23)cc1 | 97 | 13 | 28 | – | – |
| CC(C)n1cc(-c2n[nH]c3ccnc(OC4CCCCC4)c23)cn1 | 2 | 36 | 66 | – | 3.7 |
